In ChEMBL document CHEMBL2346664, “Synthesis, characterization and in vitro anticancer evaluation of novel 1,2,4-triazolin-3-one derivatives” (2013):

Assays:
Format in all cases: functional
[1] = system: RXF 393; experiment: Growth inhibition of human RXF393 cells assessed as cell growth at 10 uM after 48 hrs by sulforhodamine B assay; conditions: RXF 393, 48 h, read-out: Activity
Method in brief: (§1)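 NCI-60 single-dose screen at 10^-5 M. Cells plated at 5,000–40,000/well by doubling time and grown 24 h at 37 °C, 5% CO2, then drug added from DMSO stock for 48 h continuous exposure. Adherent cells fixed with cold TCA (final 10%), suspension cells with 16% TCA. SRB stain read at 515 nm. Reported as growth percent relative to untreated controls and time-zero plates.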

[2] = Growth inhibition of human NCI-ADR-RES cells assessed as cell growth at 10 uM after 48 hrs by sulforhodamine B assay; conditions: read-out: Activity
Method in brief: (§2)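 NCI-60 primary single-dose screen at 10^-5 M, 48 h continuous exposure. Adherent cells were fixed with cold TCA (10% final) and suspension cells with 16% final TCA, then stained with 0.4% SRB in 1% acetic acid. Bound dye was solubilized in 10 mM Tris base and read at 515 nm. Output is growth percent relative to untreated controls, and GI% is 100 minus growth percent.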

[3] = Growth inhibition of human HCC2998 cells assessed as cell growth at 10 '-5 M after 48 hrs by sulforhodamine B assay; conditions: HCC 2998, 48 h, read-out: Activity
[4] = system: HOP-92; experiment: Growth inhibition of human HOP92 cells assessed as cell growth at 10 uM after 48 hrs by sulforhodamine B assay; conditions: HOP-92, 48 h, read-out: Activity; method in brief: as §2
[5] = Growth inhibition of human Hs 578T cells assessed as cell growth at 10 uM after 48 hrs by sulforhodamine B assay; conditions: read-out: Activity; method in brief: as §2
[6] = Growth inhibition of human EKVX cells assessed as cell growth at 10 uM after 48 hrs by sulforhodamine B assay; conditions: read-out: Activity; method in brief: as §2
[7] = system: KM12; experiment: Growth inhibition of human KM12 cells assessed as cell growth at 10 uM after 48 hrs by sulforhodamine B assay; conditions: KM12, 48 h, read-out: Activity; method in brief: as §2
[8] = system: NCI-H460; experiment: Growth inhibition of human NCI-H460 cells assessed as cell growth at 10 uM after 48 hrs by sulforhodamine B assay; conditions: NCI-H460, 48 h; method in brief: as §1
[9] = system: OVCAR-5; experiment: Growth inhibition of human OVCAR5 cells assessed as cell growth at 10 uM after 48 hrs by sulforhodamine B assay; conditions: OVCAR-5, 48 h, read-out: Activity; method in brief: as §1
[10] = system: MOLT-4; experiment: Growth inhibition of human MOLT4 cells assessed as cell growth at 10 uM after 48 hrs by sulforhodamine B assay; conditions: MOLT-4, 48 h, read-out: Activity; method in brief: as §2
[11] = system: A549; experiment: Growth inhibition of human A549 cells assessed as cell growth at 10 uM after 48 hrs by sulforhodamine B assay; conditions: A549, 48 h, read-out: Activity
Method in brief: (§3)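 NCI-60 primary screen at a single dose of 10^-5 M. Output is mean growth percent of treated cells relative to untreated controls, where values between 0 and 100 indicate growth inhibition and values below 0 indicate cytotoxicity. Cells were plated 24 h before drug, incubated 48 h at 37 °C, 5% CO2, and stained with SRB after TCA fixation. Suspension cells were fixed with 80% TCA (16% final).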

[12] = Growth inhibition of human EKVX cells assessed as cell growth at 10 '-4 M after 48 hrs by sulforhodamine B assay; conditions: read-out: Activity
[13] = system: SK-MEL-5; experiment: Growth inhibition of human SK-MEL-5 cells assessed as cell growth at 10 uM after 48 hrs by sulforhodamine B assay; conditions: SK-MEL-5, 48 h, read-out: Activity; method in brief: as §1
[14] = system: CCRF-CEM; experiment: Growth inhibition of human CCRF-CEM cells assessed as cell growth at 10 uM after 48 hrs by sulforhodamine B assay; conditions: read-out: Activity; method in brief: as §3
[15] = system: OVCAR-8; experiment: Growth inhibition of human OVCAR8 cells assessed as cell growth at 10 uM after 48 hrs by sulforhodamine B assay; conditions: OVCAR-8, 48 h, read-out: Activity; method in brief: as §1
[16] = system: NCI-H23; experiment: Growth inhibition of human NCI-H23 cells assessed as cell growth at 10 '-4 M after 48 hrs by sulforhodamine B assay; conditions: NCI-H23, 48 h, read-out: Activity
[17] = system: NCI-H322M; experiment: Growth inhibition of human NCI-H322M cells assessed as cell growth at 10 uM after 48 hrs by sulforhodamine B assay; conditions: read-out: Activity; method in brief: as §1
[18] = system: SK-MEL-2; experiment: Growth inhibition of human SK-MEL-2 cells assessed as cell growth at 10 uM after 48 hrs by sulforhodamine B assay; conditions: SK-MEL-2, 48 h, read-out: Activity; method in brief: as §1
[19] = system: MDA-MB-468; experiment: Growth inhibition of human MDA-MB-468 cells assessed as cell growth at 10 uM after 48 hrs by sulforhodamine B assay; conditions: MDA-MB-468, 48 h, read-out: Activity; method in brief: as §2
[20] = system: UACC-257; experiment: Growth inhibition of human UACC257 cells assessed as growth inhibition at 10 uM after 48 hrs by sulforhodamine B assay; conditions: UACC-257, 48 h, read-out: GI
[21] = system: UACC-257; experiment: Growth inhibition of human UACC257 cells assessed as cell growth at 10 uM after 48 hrs by sulforhodamine B assay; conditions: UACC-257, 48 h, read-out: Activity; method in brief: as §1
[22] = system: SF-268; experiment: Growth inhibition of human SF268 cells assessed as cell growth at 10 uM after 48 hrs by sulforhodamine B assay; conditions: SF-268, 48 h, read-out: Activity; method in brief: as §1
[23] = Growth inhibition of human HCC2998 cells assessed as cell growth at 10 uM after 48 hrs by sulforhodamine B assay; conditions: HCC 2998, 48 h, read-out: Activity; method in brief: as §2
[24] = system: RPMI-8226; experiment: Growth inhibition of human RPMI8226 cells assessed as cell growth at 10 uM after 48 hrs by sulforhodamine B assay; conditions: RPMI-8226, 48 h, read-out: Activity; method in brief: as §1
[25] = system: A498; experiment: Growth inhibition of human A498 cells assessed as cell growth at 10 uM after 48 hrs by sulforhodamine B assay; conditions: A498, 48 h, read-out: Activity; method in brief: as §3
[26] = system: CAKI-1; experiment: Growth inhibition of human CAKI-1 cells assessed as cell growth at 10 uM after 48 hrs by sulforhodamine B assay; conditions: CAKI-1, 48 h, read-out: Activity; method in brief: as §3
[27] = system: SK-MEL-2; experiment: Growth inhibition of human SK-MEL-2 cells assessed as growth inhibition at 10 uM after 48 hrs by sulforhodamine B assay; conditions: SK-MEL-2, 48 h, read-out: GI
[28] = system: LOX IMVI; experiment: Growth inhibition of human LOXIMVI cells assessed as cell growth at 10 uM after 48 hrs by sulforhodamine B assay; conditions: read-out: Activity; method in brief: as §2
[29] = system: HCT-116; experiment: Growth inhibition of human HCT116 cells assessed as cell growth at 10 uM after 48 hrs by sulforhodamine B assay; conditions: HCT-116, 48 h, read-out: Activity; method in brief: as §2
[30] = system: HCT-15; experiment: Growth inhibition of human HCT15 cells assessed as cell growth at 10 uM after 48 hrs by sulforhodamine B assay; conditions: HCT-15, 48 h, read-out: Activity; method in brief: as §2
[31] = system: SK-MEL-28; experiment: Growth inhibition of human SK-MEL-28 cells assessed as cell growth at 10 uM after 48 hrs by sulforhodamine B assay; conditions: SK-MEL-28, 48 h, read-out: Activity; method in brief: as §1

Compound | growth at 10 µM [1] | growth at 10 µM [2] | growth at 10 µM [4] | growth at 10 µM [5] | growth at 10 µM [6] | growth at 10 µM [7] | growth at 10 µM [9] | growth at 10 µM [10] | growth at 10 µM [11] | growth at 10 µM [13] | growth at 10 µM [14] | growth at 10 µM [15] | growth at 10 µM [17] | growth at 10 µM [18] | growth at 10 µM [19] | growth at 10 µM [21] | growth at 10 µM [22] | growth at 10 µM [23] | growth at 10 µM [24] | growth at 10 µM [25] | also measured
Cc1cc(=O)oc2cc(OCCn3c(C)nn(-c4ccc(Cl)cc4)c3=O)ccc12 | 37.4% | 24.7% | 47.4% | 34.8% | 58.7% | 31.4% | 38.8% | 37.6% | 30.2% | 10.8% | 13.4% | 17.7% | 58.7% | 3.55% | 16.1% | 22.5% | 50.3% | 46.7% | 31% | 25.7% | growth at 10 µM [3]: 29%; inhibition of growth at 10 µM ([8]; read-out: GI): 17.2%; growth at 100 µM [12]: 55%; growth at 100 µM [16]: 19%; inhibition of growth at 10 µM [20]: 77.5%; growth at 10 µM [26]: 19.5%; inhibition of growth at 10 µM [27]: 96.5%; growth at 10 µM [28]: 48%; growth at 10 µM [29]: 15.1%; growth at 10 µM [30]: 17.7%; growth at 10 µM [31]: 40.8%
Cc1nn(-c2ccc(Cl)cc2)c(=O)n1CCN1CCOCC1 | 42.1% | 75.9% | 30.1% | 42.7% | 75.5% | 81.3% | 92.4% | 90.9% | 56.4% | 80.3% | 63.2% | 116% | 92.2% | 61.1% | 90.3% | 73.4% | 48.4% | 91.3% | 83.1% | 105% | growth at 10 µM ([8]; read-out: Activity): 41.8%; growth at 10 µM [26]: 72.4%; growth at 10 µM [28]: 81.6%; growth at 10 µM [29]: 29.5%; growth at 10 µM [30]: 74.2%; growth at 10 µM [31]: 92.9%
